LANA-H2B inh: blockers of LANA interaction with H2A/H2B – biochemical, FP readout, HTS, primary screen; Protein LANA1 (Human herpesvirus 8 type P (isolate GK18)), Q9QR71; cell-free LANA-H2A/H2B peptide, fluorescence polarization; inhibition, % (no concentration beside the values); 320,000 compounds, 0.6% hits; in the data active = inhibition mostly above about 10%, no sharp cut-off; inactive = mostly below about 6.7%
CSN inh: inhibitors of CSN-mediated cullin deneddylation, primary screen, biochemical, fluorescence polarization, uHTS. inhibition, % at 12.5 µM. 360,000 compounds, 0.38% hits. Purified CSN, SCF-Nedd8-OG deneddylation;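 active = pattern-corrected inhibition above about 35%, with an unprinted fluorescence ratio check between 0.5 and 1.5, limit read from the data, passing the limit was not always enough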;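 note: 0% = enzyme with substrate and 100% = substrate without enzyme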
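Material: human Csn5 produced in HEK293T cells; Input: enzyme 0.24 nM; Reagent: SCFSkp2-Nedd8OG substrate at 10 nM final; Dosing: 12.5 µM compound; Incubation: 90 min reaction at room temperature; Detection: fluorescence polarization of the substrate; Evaluation: % inhibition of substrate cleavage by Csn5; Control set: substrate-only high control, full reaction low control.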
HNF4A DNA FP: change in binding of human HNF4A to DNA, primary screen, biochemical, fluorescence polarization, FITC-DNA; 1 h; activity change, % at 10 µM; Hepatocyte nuclear factor 4-alpha (Homo sapiens), P41235; 360,000 compounds, 0.3% hits; AID 1224865, 2016; in the data active = activity change above about 30%, passing the limit was not always enough
Target sequence (P41235 whole entry, looked up): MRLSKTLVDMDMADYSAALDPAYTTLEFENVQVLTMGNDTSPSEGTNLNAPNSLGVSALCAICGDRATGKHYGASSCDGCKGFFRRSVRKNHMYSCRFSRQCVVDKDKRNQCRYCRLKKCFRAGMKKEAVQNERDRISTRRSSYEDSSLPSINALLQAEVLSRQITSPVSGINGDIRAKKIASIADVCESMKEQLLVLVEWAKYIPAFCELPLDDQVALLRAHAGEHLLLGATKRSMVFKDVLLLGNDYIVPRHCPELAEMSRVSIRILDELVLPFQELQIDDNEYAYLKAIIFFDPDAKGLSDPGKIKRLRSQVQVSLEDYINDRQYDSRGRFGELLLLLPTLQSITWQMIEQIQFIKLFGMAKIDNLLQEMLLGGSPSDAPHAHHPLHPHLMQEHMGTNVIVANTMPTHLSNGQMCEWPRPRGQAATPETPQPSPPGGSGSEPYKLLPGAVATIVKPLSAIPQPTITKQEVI
EBNA-1 inh: EBNA-1 DNA-binding inhibitors, primary screen, biochemical, fluorescence polarization; inhibition, % at 14.8 µM; 300,000 compounds, 0.34% hits; AID 1950, 2009; in the data active = inhibition above about 28%
Bfl-1 A1 inh: caspase 3/7 activation in MEF A1-2A-BIM cells, primary screen, A1 inhibitor project, cell-based, luminescence, HTS | Caspase-Glo 3/7 luminescence, 3 h; percent of clofoctol response, vehicle zero | caspase activation, % (no concentration beside the values) | 330,000 compounds, 0.066% hits | AID 2462, 2010;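 active = over half of replicate activation scores above 10%, or exactly half above 10 with the replicate mean above 10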
ZTA DNA inh: blocks Epstein-Barr virus ZTA, an EBNA-1 counter-screen | ZTA-DNA binding, fluorescence polarization | inhibition, % at 11 µM | AID 2234 | 320,000 compounds, 0.15% hits; in the data active = inhibition above about 33%
EBNA-1 confirm: EBNA-1 DNA-binding inhibitors, retest, confirmation, biochemical, fluorescence polarization, triplicate; shares compounds with EBNA-1 inh; 830 compounds, 35% hits; inhibition, % at 14.8 µM; Recombinant EBNA-1 DBD, Cy5-DNA fluorescence polarization;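 active = mean inhibition across replicates above a set limit taken from the earlier primary screen, cut at about 28% in these data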;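 note: plate controls were EBNA-1 protein with DMSO for no effect and wells lacking EBNA-1 for full effect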
ZTA counter trip: EBV Zta DNA binding inhibitors, counter-screen for EBNA-1 inhibitor project, biochemical, fluorescence polarization, triplicate | shares compounds with EBNA-1 inh | Zta-ZRE DNA binding, Cy5 fluorescence polarization | inhibition, % at 11.1 µM | 830 tested, under 10 active;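 active = mean inhibition over triplicates above a set limit taken from the primary EBNA-1 screen, cut at about 37% in these data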;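 note: purified full length Zta protein with Cy5 labeled ZRE DNA probe; 0% = Zta with DMSO and 100% = wells lacking Zta protein; inhibitors lower polarization by freeing the labeled DNA probe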
* = called active by the depositor; nt = no result shown; + = active, no number. Rows were chosen to be rich in hits. Some 1.5% of all compounds tested hit in one or more screens of this group.

SMILES	LANA-H2B inh	CSN inh	HNF4A DNA FP	EBNA-1 inh	Bfl-1 A1 inh	ZTA DNA inh	EBNA-1 confirm	ZTA counter trip
CC1CCN(S(=O)(=O)c2ccc(-c3nnc(SCc4cccnc4)o3)cc2)CC1	-1	0	-1	44*	0	7	21	-7
Cc1cc(C)cc(NC(=O)Cn2c(-c3ccccc3Cl)nc3ccccc32)c1	-5	-4	1	60*	0	1	-10	-9
O=C(O)CC(NC(=O)CC(c1ccccc1)c1ccccc1)c1cccc([N+](=O)[O-])c1 (stereo not drawn)	-2	-3	1	1	1	-13	nt	nt
COc1cc(C(=O)OCC(=O)Nc2ccccc2)cc2c1OCCO2	nt	1	-6	nt	nt	nt	nt	nt
COc1cccc(-n2c(SCC(=O)NC3CC3)nc3ccccc3c2=O)c1	nt	-5	1	nt	nt	nt	nt	nt
O=C(O)c1ccc(/C=C2\SC(=S)N(NC(=O)c3ccccc3)C2=O)cc1	0	-6	1	9	-1	6	nt	nt
O=C(C[C@H]1C/C=C\CCC(=O)O[C@@H](c2ccccc2)CNC1=O)NCCO	0	-3	0	nt	1	nt	nt	nt
COc1ccc(CN2CCN(Cc3c[nH]c4ccccc34)CC2)cc1OC	nt	0	2	nt	nt	nt	nt	nt
CC(=O)N1c2ccc(S(=O)(=O)NCC3CCC(C(=O)NC4CCCCC4)CC3)cc2CC1C (stereo not drawn)	2	0	-1	41*	-1	3	-5	-6
CC(=O)/C(=N\Nc1cccc(Cl)c1)Sc1nnc(-c2ccccc2)n1-c1ccccc1	1	4	0	33*	0	9	16	-7
CC(C)OCCCNc1ncnc2c1cnn2-c1ccccc1	-3	4	1	2	0	-9	nt	nt
CNc1ccccc1C(=O)OC	-1	-3	2	2	1	-6	nt	nt
CCn1cnc2cc(NC(=O)c3ccc(C)cc3)ccc21	-1	-5	5	-2	-1	14	nt	nt
COc1ccccc1N(C)S(=O)(=O)c1ccc(C(=O)NC2=NCCS2)cc1	-7	-2	2	45*	0	0	2	7
CC(=O)N(Cc1c(C)nn(-c2ccccc2)c1Cl)c1ccc(Cl)cc1	-2	1	2	-2	1	-20	nt	nt
CCOC(=O)/C(=C/C=C1\Sc2cc(C)c(C)cc2N1CC)C(C)=O	nt	35	171	nt	nt	nt	nt	nt
CCOc1ccc(NC(=O)CC(=O)Nc2ccc(OCC)cc2)cc1	-6	-1	1	42*	0	0	4	-4
O=C(NCC(F)(F)F)Nc1cccnc1	-2	5	0	80*	0	-7	3	2
CC(C)(C)NC(=S)NC1CC1	-2	0	3	16	0	-17	nt	nt
Cc1ccccc1S(=O)(=O)N(C)C[C@@H]1OCc2cn(nn2)CCCC(=O)N([C@H](C)CO)C[C@H]1C	nt	6	4	nt	nt	nt	nt	nt
C[C@H](NC(=O)c1ccccc1)C(=O)OCC(=O)Nc1ccc(Cl)cn1	nt	4	1	nt	nt	nt	nt	nt
Cc1oc2c(C)c3oc(=O)c(CCC(=O)NCCCN4CCOCC4)c(C)c3cc2c1C	-4	0	8	12	0	-4	nt	nt
Cc1ccccc1C1C(C#N)=C2NC(=O)c3c(sc4c3CCCCC4)N2C2=C1C(=O)CC(C)(C)C2 (stereo not drawn)	2	nt	nt	2	-1	10	nt	nt
N#C/C(=N\Nc1cccc(C(F)(F)F)c1)C(=O)c1csc(-c2cccnc2)n1	-7	3	-14	50*	0	-5	0	4
Cc1[nH]n(-c2ccccc2)c(=O)c1N=Nc1cccc(C(=O)O)c1	-6	4	2	2	-2	4	nt	nt
SMILES	LANA-H2B inh	CSN inh	HNF4A DNA FP	EBNA-1 inh	Bfl-1 A1 inh	ZTA DNA inh	EBNA-1 confirm	ZTA counter trip
NS(=O)(=O)c1ccc(NC(=O)/C=C/c2cccs2)cc1	2	4	0	55*	-1	0	1	0
CCc1ccc(N2CC(C(=O)Nc3ccc(S(=O)(=O)NCC4CCCO4)cc3)CC2=O)cc1 (stereo not drawn)	1	1	0	94*	1	9	29*	-18
COc1ccccc1NS(=O)(=O)c1cc(NC(=O)c2ccc3ccccc3n2)ccc1Cl	-1	-9	0	52*	1	-14	3	5
CC1(C)C(c2ccccc2)=[N+]([O-])CN1O	0	-2	-1	16	1	-2	nt	nt
CCOc1ncccc1C(=O)OCC(=O)Nc1ccc(C(N)=O)cc1	-2	-1	5	+	0	-5	7	11
CCCCCNC(=O)c1c[nH]c2ccc(S(=O)(=O)N3CCC4(CC3)OCCO4)cc2c1=O	6	7	4	29*	0	5	4	2
Cc1ccc(-c2ccc(CCC(=O)O)n2-c2ccc(O)cc2)cc1	3	1	-1	0	-1	13	nt	nt
O=C(CC(Sc1n[nH]c(-c2ccccc2)n1)c1ccccc1)NCc1ccccc1 (stereo not drawn)	-2	-1	-1	33*	0	2	10	9
Cc1ccc(C(=O)CSc2nnc(-c3c[nH]c4ccccc34)o2)cc1	-3	-4	1	29*	0	-1	-8	-1
CCN1C/C(=C/c2sccc2C)c2nc3ccccc3c(C(=O)O)c2C1	2	8	-6	2	0	4	nt	nt
CN(c1ccc(OCC(=O)Nc2nc3ccccc3s2)cc1)S(=O)(=O)c1ccccc1	-5	4	6	47*	0	12	23	8
COc1ccccc1Nc1nnc(SCC(=O)NC(=O)Nc2ccc3c(c2)OCCO3)s1	5	3	2	36*	-1	5	15	11
O=C(NCc1ccc(-c2nc3ccccc3s2)cc1)c1cc2ccccc2o1	2	-3	5	28*	-1	3	3	5
